This note sets out measurements from ChEMBL document CHEMBL1145315, “Synthesis and hypoxic-cytotoxic activity of some 3-amino-1,2,4-benzotriazine-1,4-dioxide derivatives” (Bioorg Med Chem Lett, 2006).

Assay [1] has as its system HepG2. In words: Cytotoxicity against human HepG2 cells after 48 hrs by MTT assay. The following applies: HepG2, 48 h. Format: functional, cell-based. In outline: (§1)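 Cells were exposed in hypoxia for 48 h with tirapazamine as the reference drug. Growth was read by MTT assay and IC50 was calculated by the LOGIT method.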
For orientation: Tetrazolium assays rely on reduction of a dye to a coloured formazan, in cell work by metabolically active cells.

The test system of assay [2] is HL-60. Briefly: Cytotoxicity against human HL60 cells after 48 hrs by MTT assay. Format: functional, cell-based. To be noted: HL-60, 48 h. In outline:
as §1

Assay [3] concerns PC-3. In words: Cytotoxicity against human PC3 cells after 48 hrs by MTT assay. Format: functional, cell-based. The following applies: PC-3, 48 h. In outline:
as §1

Assay [4] deals with MOLT-4. In words: Cytotoxicity against human Molt4 cells after 48 hrs by MTT assay. Format: functional, cell-based. The following applies: MOLT-4, 48 h. In outline: as §1
For assay [5], the system named is K562. Briefly: Cytotoxicity against human K562 cells after 48 hrs by MTT assay. The following applies: K562, 48 h. Format: functional, cell-based. In outline:
as §1

Assay [6] relates to MOLT-4. Briefly: Reduction of mitochondrial membrane potential in human Molt4 cells after 12 hrs at 2 uM. Format: functional, cell-based. In outline:
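Cells were treated with 2.0 μM compound for 12 h in hypoxia and then stained with JC-1. Flow cytometry read depolarization as a rise in the green:red fluorescence ratio. Values are means ± SD from three separate experiments, each run in triplicate.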

Assay [7] relates to MOLT-4. Briefly: Ratio of cytotoxicity against human Molt4 cells in normoxia to hypoxia after 48 hrs. Format: functional, cell-based. To be noted: MOLT-4, 48 h.
Assay [8] deals with HL-60. Briefly: Ratio of cytotoxicity against human HL60 cells in normoxia to hypoxia after 48 hrs. To be noted: HL-60, 48 h. Format: functional, cell-based.
The subject of assay [9] is HL-60. In words: Cytotoxicity against human HL60 cells in hypoxia after 48 hrs. Format: functional, cell-based. To be noted: HL-60, 48 h. In outline: (§2)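 Cells were exposed for 48 h in either normoxia or hypoxia. IC50 was determined separately under each oxygen condition.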
Assay [10] concerns MOLT-4. In words: Increase in p53 level in human Molt4 cells in hypoxia after 24 hrs at 2 uM. Format: functional, cell-based. In outline:
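Cells were exposed to 2.0 μM compound for 24 h in hypoxia, and p53 protein was measured by Western blot. The experiment was repeated three times.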

Assay [11] concerns MOLT-4. Briefly: Induction of apoptosis in human Molt4 cells after 24 hrs at 2 uM. Format: functional. In outline:
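Cells were cultured in complete medium under 3% O2 with 2.0 μM compound for 24 h, alongside an untreated control. Lysed nuclei were stained with propidium iodide, and DNA content was analysed by flow cytometry on 20,000 events per test, scoring the apoptotic fraction. The experiment was done three times.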

The test system of assay [12] is MOLT-4. Briefly: Cytotoxicity against human Molt4 cells in normoxia after 48 hrs. Format: functional, cell-based. To be noted: MOLT-4, 48 h. In outline:
as §2

Assay [13] relates to HL-60. Briefly: Cytotoxicity against human HL60 cells in normoxia after 48 hrs. Format: functional, cell-based. To be noted: HL-60, 48 h. In outline: as §2
For assay [14], the system named is MOLT-4. In words: Cytotoxicity against human Molt4 cells in hypoxia after 48 hrs. Format: functional, cell-based. To be noted: MOLT-4, 48 h. In outline: as §2

The structures appear in SMILES notation. Active and inactive are the calls of the source. No cut-off for these calls is given here. Some results are limits rather than exact numbers.

`CCCCCCCCNc1n[n+]([O-])c2ccccc2[n+]1[O-]`: the half-maximal inhibitory concentration (IC50) was 17.4 µM in assay [1]; 7.2 µM in [2]; 18.2 µM in assay [3]; 4.9 µM in [4]; 4.7 µM in assay [5].

On to `COc1ccc(Nc2n[n+]([O-])c3ccccc3[n+]2[O-])cc1`, for which the outcome in assay [6] and in assay [10] was Active. Moreover, the figures for the IC50 ratio in assay [7] and in [8] were 8.67 and 7.56, respectively. The IC50 came out at 10.1 µM in assay [1]; 0.9 µM in assay [9]; 0.9 µM in [2]; 12 µM in assay [3]; 0.6 µM in assay [4]; 5.2 µM in assay [12]. Also, the concentration for half-maximal inhibition (IC50) in assay [5] was 2.9 µM; in [13], 6.8 µM; in assay [14], 0.6 µM. Also, the Activity in assay [11] is given as 45%.

For `Nc1n[n+]([O-])c2ccccc2[n+]1[O-]` [TIRAPAZAMINE], the outcome in assay [6] and in assay [10] was Active. Besides, the IC50 ratio in assay [7] was 3.43; in assay [8], 2.31. Further, the 50% inhibitory concentration (IC50) in assay [1] came out at 19.1 µM; in assay [9], 7 µM; in [2], 7 µM; in [3], 22.3 µM; in assay [4] it was 4.6 µM; in assay [12] it was 15.8 µM. Moreover, the IC50 was determined as 5.2 µM in [5], 16.1 µM in assay [13] and 4.6 µM in assay [14]. In assay [11], this compound returned an Activity of 11%.

On to `Nc1ccccc1Nc1n[n+]([O-])c2ccccc2[n+]1[O-]`, for which the IC50 in assay [1] worked out at 17.4 µM; in assay [2] it was 8.3 µM; in assay [3] it was 16.1 µM; in assay [4], 2.3 µM; in [5] it was 10.6 µM.

Take `[O-][n+]1nc(NC2CCCCC2)[n+]([O-])c2ccccc21`: the IC50 came out at 9.5 µM in assay [1]; 2.5 µM in assay [2]; 10.5 µM in assay [3]; 1.3 µM in [4]; 2.6 µM in [5].

Regarding `[O-][n+]1nc(Nc2ccccc2)[n+]([O-])c2ccccc21`, the half-inhibitory concentration (IC50) was 15 µM in [1]; 2.9 µM in assay [2]; 17 µM in [3]; 1.4 µM in assay [4]; 2.4 µM in [5].

With `CCN(CC)c1n[n+]([O-])c2ccccc2[n+]1[O-]`, the IC50 was > 107 µM in assay [1]; > 49 µM in assay [2]; > 107 µM in [3]; > 17.6 µM in [4]; > 55 µM in assay [5].

As to `C=CCNc1n[n+]([O-])c2ccccc2[n+]1[O-]`, the half-maximal inhibitory concentration (IC50) in [1] was > 56 µM; in assay [2], 25.8 µM; in assay [3] it was > 56 µM; in assay [4], 3 µM; in assay [5], 11.2 µM.

Consider `[O-][n+]1nc(NCCO)[n+]([O-])c2ccccc21`, for which the half-maximal inhibitory concentration (IC50) in assay [1] was 23.2 µM; in assay [2], 10.7 µM; in assay [3], 22.4 µM; in assay [4] it was 2.6 µM; in [5], 3.7 µM.

Regarding `Cc1ccc(Nc2n[n+]([O-])c3ccccc3[n+]2[O-])cc1`, the 50% inhibitory concentration (IC50) amounted to 10.6 µM in assay [1]; 1.5 µM in assay [2]; 10.3 µM in assay [3]; 1.1 µM in assay [4]; 2.5 µM in [5].

`[O-][n+]1nc(NCc2ccccc2)[n+]([O-])c2ccccc21`: the result in assay [6] and in [10] was Active. Besides, the IC50 ratio in [7] was determined as 3.68; in assay [8] it was 2.53. Further, the IC50 was determined as 8.2 µM in assay [1]; 2.5 µM in [9]; 2.5 µM in assay [2]; 10.7 µM in assay [3]; 2.2 µM in assay [4]; 8.1 µM in assay [12]. Moreover, the concentration for half-maximal inhibition (IC50) in assay [5] was 1.9 µM; in assay [13], 6.3 µM; in assay [14], 2.2 µM. In assay [11], this compound gave an Activity of 33%.

Take `O=[N+]([O-])c1ccc(CNc2n[n+]([O-])c3ccccc3[n+]2[O-])cc1`: the IC50 ratio amounted to 6.25 in assay [7] and 4.29 in assay [8]. In addition, the IC50 in [1] was 7.7 µM; in [9] it was 1.4 µM; in [2], 1.4 µM; in assay [3], 7.4 µM; in assay [4] it was 0.8 µM; in assay [12], 5 µM. Besides, the 50% inhibitory concentration (IC50) in [5] was determined as 3.1 µM; in assay [13], 6 µM; in assay [14] it was 0.8 µM.

Turning to `[O-][n+]1nc(NC2CC2)[n+]([O-])c2ccccc21`, the 50% inhibitory concentration (IC50) turned out to be 13.3 µM in assay [1]; 3.6 µM in [2]; 15.9 µM in assay [3]; 1.9 µM in [4]; 6.6 µM in assay [5].

For `CCNc1n[n+]([O-])c2ccccc2[n+]1[O-]`, the IC50 was 13.5 µM in assay [1]; 9 µM in [2]; 13.3 µM in assay [3]; 3.3 µM in [4]; 4.5 µM in assay [5].

Consider `[O-][n+]1nc(N2CCOCC2)[n+]([O-])c2ccccc21`, for which the IC50 was > 95 µM in assay [1]; > 60 µM in [2]; > 95 µM in assay [3]; > 16.1 µM in [4]; > 47 µM in assay [5].

For the compound `[O-][n+]1nc(NCc2ccccc2Cl)[n+]([O-])c2ccccc21`, the 50% inhibitory concentration (IC50) in assay [1] was determined as 9.7 µM; in [2], 5.8 µM; in [3], 10.6 µM; in assay [4], 2.3 µM; in [5], 2.2 µM.

One may read the IC50 as the concentration that inhibits the measured activity by half. Lower therefore signals inhibition by little substance.
